Substitutions are numbered along the chain they refer to.
Key:
Details in all cases: stereoisomer not certain
OR4K1 R304H = system: T1, OR4K1 R304H
T1 sequence (whole entry): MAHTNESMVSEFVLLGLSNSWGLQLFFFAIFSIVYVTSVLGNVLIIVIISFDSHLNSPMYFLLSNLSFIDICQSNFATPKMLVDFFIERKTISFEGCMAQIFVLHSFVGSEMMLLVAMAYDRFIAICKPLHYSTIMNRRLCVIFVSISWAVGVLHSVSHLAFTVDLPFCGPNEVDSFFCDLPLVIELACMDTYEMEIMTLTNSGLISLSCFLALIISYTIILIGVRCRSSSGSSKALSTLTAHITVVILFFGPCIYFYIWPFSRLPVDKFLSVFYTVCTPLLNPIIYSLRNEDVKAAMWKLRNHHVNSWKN
In short: (§1)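 Whether a receptor–molecule pair is responsive (active) rests on the original authors' judgment that its measured signal was statistically different from baseline. Pairs without that judgment are non-responsive (inactive). Sources used varied assay methods, commonly transient luciferase assays in mammalian cell lines.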

OR4K13 (Homo sapiens) = target: T2, OR4K13 (Homo sapiens) (UniProt Q8NH42)
T2 sequence (whole entry): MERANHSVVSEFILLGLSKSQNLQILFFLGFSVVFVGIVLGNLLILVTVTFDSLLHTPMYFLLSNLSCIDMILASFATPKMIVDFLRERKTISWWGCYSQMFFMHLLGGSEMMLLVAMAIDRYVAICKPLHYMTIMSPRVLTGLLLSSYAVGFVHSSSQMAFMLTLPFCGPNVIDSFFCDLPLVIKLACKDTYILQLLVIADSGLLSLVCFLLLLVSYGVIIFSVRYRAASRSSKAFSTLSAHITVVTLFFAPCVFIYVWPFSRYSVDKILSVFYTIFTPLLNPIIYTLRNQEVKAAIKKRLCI
In short: as §1

OR4K14 (Homo sapiens) = target: T3, OR4K14 (Homo sapiens) (UniProt Q8NGD5)
T3 sequence (whole entry): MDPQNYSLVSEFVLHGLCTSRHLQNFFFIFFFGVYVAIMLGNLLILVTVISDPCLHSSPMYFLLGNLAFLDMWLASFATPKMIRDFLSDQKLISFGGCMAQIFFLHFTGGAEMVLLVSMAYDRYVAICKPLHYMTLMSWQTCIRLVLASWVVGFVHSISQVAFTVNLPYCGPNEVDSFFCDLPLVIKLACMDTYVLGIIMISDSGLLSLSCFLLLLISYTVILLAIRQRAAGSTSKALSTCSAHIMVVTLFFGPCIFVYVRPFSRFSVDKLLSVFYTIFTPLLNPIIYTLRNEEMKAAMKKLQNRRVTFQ
In short: as §1

OR4K2 (Homo sapiens) = target: T4, OR4K2 (Homo sapiens) (UniProt Q8NGD2)
T4 sequence (whole entry): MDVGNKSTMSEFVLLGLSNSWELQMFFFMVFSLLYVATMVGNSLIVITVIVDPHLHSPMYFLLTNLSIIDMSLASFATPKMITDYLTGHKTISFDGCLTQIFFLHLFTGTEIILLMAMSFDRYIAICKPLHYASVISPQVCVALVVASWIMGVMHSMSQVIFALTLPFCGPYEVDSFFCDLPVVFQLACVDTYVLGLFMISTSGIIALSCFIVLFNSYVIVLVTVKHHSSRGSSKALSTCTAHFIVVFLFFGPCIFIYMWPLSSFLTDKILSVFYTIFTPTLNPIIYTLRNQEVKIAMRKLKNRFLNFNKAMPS
In short: as §1

OR4K2 = system: T5, OR4K2
T5 sequence (whole entry): T4 sequence (whole entry) with N307I
In short: as §1

OR4K5 (Homo sapiens) = target: T6, OR4K5 (Homo sapiens) (UniProt Q8NGD3)
T6 sequence (whole entry): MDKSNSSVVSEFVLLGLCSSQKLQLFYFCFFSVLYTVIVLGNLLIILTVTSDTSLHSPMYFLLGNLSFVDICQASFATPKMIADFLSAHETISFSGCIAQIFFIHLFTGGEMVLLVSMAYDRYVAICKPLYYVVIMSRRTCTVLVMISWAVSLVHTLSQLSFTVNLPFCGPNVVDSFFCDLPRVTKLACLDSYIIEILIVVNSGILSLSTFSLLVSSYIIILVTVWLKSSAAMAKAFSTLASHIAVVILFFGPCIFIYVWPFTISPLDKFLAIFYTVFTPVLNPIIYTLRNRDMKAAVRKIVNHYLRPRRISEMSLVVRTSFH
In short: as §1

OR4KF = system: T7, OR4KF
T7 sequence (whole entry): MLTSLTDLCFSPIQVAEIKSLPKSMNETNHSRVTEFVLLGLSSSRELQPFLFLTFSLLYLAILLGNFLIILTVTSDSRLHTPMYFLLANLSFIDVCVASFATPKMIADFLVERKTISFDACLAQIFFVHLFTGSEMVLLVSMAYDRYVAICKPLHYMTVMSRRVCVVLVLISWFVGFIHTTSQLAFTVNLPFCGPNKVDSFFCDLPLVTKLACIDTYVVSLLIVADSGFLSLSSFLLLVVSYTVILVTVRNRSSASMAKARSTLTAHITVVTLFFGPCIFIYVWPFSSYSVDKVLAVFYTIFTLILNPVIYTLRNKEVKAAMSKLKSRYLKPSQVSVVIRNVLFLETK
In short: as §1

OR4K15 (Homo sapiens) = target: T8, OR4K15 (Homo sapiens) (UniProt Q8NH41)
T8 sequence (whole entry): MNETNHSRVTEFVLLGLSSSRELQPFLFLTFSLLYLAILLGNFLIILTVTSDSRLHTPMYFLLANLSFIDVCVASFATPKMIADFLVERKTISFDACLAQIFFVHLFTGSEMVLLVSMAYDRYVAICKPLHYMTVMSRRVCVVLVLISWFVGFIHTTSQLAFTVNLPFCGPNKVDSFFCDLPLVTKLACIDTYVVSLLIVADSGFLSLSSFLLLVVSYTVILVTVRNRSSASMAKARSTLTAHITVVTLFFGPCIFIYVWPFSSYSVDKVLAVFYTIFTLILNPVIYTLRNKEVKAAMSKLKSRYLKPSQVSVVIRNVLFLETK
In short: as §1

OR4K17 (Homo sapiens) = target: T9, OR4K17 (Homo sapiens) (UniProt Q8NGC6)
T9 sequence (whole entry): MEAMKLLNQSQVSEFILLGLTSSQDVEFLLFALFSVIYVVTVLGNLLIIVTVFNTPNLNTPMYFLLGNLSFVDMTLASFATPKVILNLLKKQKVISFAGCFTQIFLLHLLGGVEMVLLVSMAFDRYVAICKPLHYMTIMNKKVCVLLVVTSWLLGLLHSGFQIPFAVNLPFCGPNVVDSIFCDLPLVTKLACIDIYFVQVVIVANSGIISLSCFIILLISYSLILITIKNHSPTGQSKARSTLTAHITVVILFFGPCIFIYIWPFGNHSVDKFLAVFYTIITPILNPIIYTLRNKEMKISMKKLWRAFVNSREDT
In short: as §1

OR4K3 (Homo sapiens) = OR4K3 (Homo sapiens) (UniProt Q96R72)
Chain of OR4K3 (Homo sapiens) (Q96R72 whole entry): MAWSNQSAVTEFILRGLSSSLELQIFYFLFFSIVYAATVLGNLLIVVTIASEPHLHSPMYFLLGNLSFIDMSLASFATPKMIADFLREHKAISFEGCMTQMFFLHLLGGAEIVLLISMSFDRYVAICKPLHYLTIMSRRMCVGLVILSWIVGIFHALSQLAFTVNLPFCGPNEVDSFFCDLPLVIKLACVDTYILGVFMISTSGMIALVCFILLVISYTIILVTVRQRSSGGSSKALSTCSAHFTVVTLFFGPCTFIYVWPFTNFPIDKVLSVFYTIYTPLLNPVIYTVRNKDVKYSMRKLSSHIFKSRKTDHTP
In short: as §1

Measured: odorant receptor agonist call;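 further: active if original authors judged signal statistically different from baseline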

CCC1OC(=O)C(O)=C1C (stereo unspecified)
not listed: OR4K15 (Homo sapiens) | OR4K17 (Homo sapiens) | OR4K3 (Homo sapiens)
inactive: all other assays above

CCCCC(S)C(C)CO (stereo unspecified)
inactive: OR4K13 (Homo sapiens) | OR4K14 (Homo sapiens) | OR4K15 (Homo sapiens) | OR4K17 (Homo sapiens) | OR4K2 (Homo sapiens) | OR4K5 (Homo sapiens)

CC1=C(O)C(=O)C(C)O1 (stereo unspecified)
not listed: OR4K15 (Homo sapiens) | OR4K17 (Homo sapiens) | OR4K3 (Homo sapiens)
inactive: all other assays above

CC1CCCCCCCCCCCCC(=O)C1 (stereo unspecified)
not listed: OR4K1 R304H | OR4K2 | OR4KF
inactive: all other assays above

CC(=O)c1c(C)c([N+](=O)[O-])c(C(C)(C)C)c([N+](=O)[O-])c1C
not listed: OR4K1 R304H | OR4K2 | OR4KF
inactive: all other assays above

CCCCCC(S)C(C)CO (stereo unspecified)
inactive: OR4K13 (Homo sapiens) | OR4K14 (Homo sapiens) | OR4K15 (Homo sapiens) | OR4K17 (Homo sapiens) | OR4K2 (Homo sapiens) | OR4K5 (Homo sapiens)

Cc1cnc(C)c(C)n1
not listed: OR4K15 (Homo sapiens) | OR4K17 (Homo sapiens) | OR4K3 (Homo sapiens)
inactive: all other assays above

CCCCCCC=CCCC=O
not listed: OR4KF | OR4K3 (Homo sapiens)
inactive: all other assays above

CC1=C(O)C(=O)OC1C (stereo unspecified)
not listed: OR4K15 (Homo sapiens) | OR4K17 (Homo sapiens) | OR4K3 (Homo sapiens)
inactive: all other assays above

CCCCCC(=O)C(C)C(C)=O (stereo unspecified)
inactive: OR4K13 (Homo sapiens) | OR4K14 (Homo sapiens) | OR4K15 (Homo sapiens) | OR4K17 (Homo sapiens) | OR4K2 (Homo sapiens) | OR4K5 (Homo sapiens)

CCC(S)C(C)CO (stereo unspecified)
inactive: OR4K13 (Homo sapiens) | OR4K14 (Homo sapiens) | OR4K15 (Homo sapiens) | OR4K17 (Homo sapiens) | OR4K2 (Homo sapiens) | OR4K5 (Homo sapiens)

CCCC(S)CCOC(C)=O (stereo unspecified)
not listed: OR4K15 (Homo sapiens) | OR4K17 (Homo sapiens) | OR4K3 (Homo sapiens)
inactive: all other assays above

CC1=NC(C)C(C)S1 (stereo unspecified)
not listed: OR4K15 (Homo sapiens) | OR4K17 (Homo sapiens) | OR4K3 (Homo sapiens)
inactive: all other assays above

CCC1OC(C)=C(O)C1=O (stereo unspecified)
not listed: OR4K15 (Homo sapiens) | OR4K17 (Homo sapiens) | OR4K3 (Homo sapiens)
inactive: all other assays above

CC(CO)CS (stereo unspecified)
inactive: OR4K13 (Homo sapiens) | OR4K14 (Homo sapiens) | OR4K15 (Homo sapiens) | OR4K17 (Homo sapiens) | OR4K2 (Homo sapiens) | OR4K5 (Homo sapiens)

— the M2OR odorant receptor database
